Source: paper PMC6319658 (Journal of natural products, 2018)

How the values were obtained:
[1] = system: Colo205 cells that harbor the V600E B-Raf mutation; test: Western blot analysis of ERK signaling cascade proteins in Colo205 cells; type: cell-based, human; conditions: for total protein levels of B-Raf, C-Raf, and MEK / ERK protein levels: 18 h treatment
[2] = system: ERK; test: ERK kinase catalytic activity assay; type: biochemical; conditions: data not shown
[3] = system: C-Raf; test: Raf kinase catalytic activity assay; type: biochemical; conditions: 10 μM compound; data not shown
[4] = system: MEK; test: MEK1 kinase activity assay; type: biochemical; conditions: 10 μM compound; data not shown
[5] = system: B-Raf; test: Raf kinase catalytic activity assay; type: biochemical; conditions: 10 μM compound; data not shown
[6] = system: cells; conditions: cited from earlier work
[7] = system: 60 human tumor cell lines; test: NCI-60 cell line screening assay; type: cell-based; conditions: for growth suppression of cell lines that harbor the B-Raf V600E mutation: Colo205 colon, MALM-3M, SK-MEL-5, MDA-MB-435 melanoma cell lines; for pattern of cytotoxicity at the GI50 level: NCI-60 screen
Method in brief: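 Test compounds were submitted as DMSO solutions to the NCI-60 screen for cytotoxicity across 60 human tumor cell lines. The response patterns were analysed with bioinformatics tools on the public CellMiner site.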

[8] = system: SUMO conjugation enzymatic cascade; type: biochemical; conditions: read-out: IC50, inhibition of SUMOylation of a substrate peptide; in vitro electrophoretic mobility shift assay

inhibition of kinase catalytic activity of ERK [2] | inhibition of kinase catalytic activity of C-Raf [3] | inhibition of kinase catalytic activity of MEK [4] | inhibition of kinase catalytic activity of B-Raf [5] | IC50 [8] | SMILES | phosphorylation of MEK and subsequent activation of ERK ([1]; positive control) | total protein concentrations in the pathway ([1]; positive control) | total protein levels of B-Raf, C-Raf, and MEK ([1]; 1 μM) | ERK protein levels ([1]; 10 μM) | total protein levels of B-Raf, C-Raf, and MEK ([1]; 10 μM) | reactive oxygen species (ROS) in cells [6] | growth suppression of cell lines that harbor the B-Raf V600E mutation [7] | pattern of cytotoxicity at the GI50 level [7] | phosphorylation (activation) of MEK and ERK ([1]; 1 μM)
– | – | – | – | – | CN(C)CCOc1ccc(-c2nc(-c3ccc4c(c3)CC/C4=N\O)c(-c3ccncc3)[nH]2)cc1 [SB-590885, reference compound] | blocked phosphorylation of MEK | no significant impact | – | – | – | – | – | – | –
no reduction in kinase activity | no reduction in kinase activity | no reduction in kinase activity | no reduction in kinase activity | – | CSC1=C(N)C(=O)c2[nH]cc(CO)c2C1=N [Compound 1, macrophilone A] | – | – | effective at reducing these proteins | no corresponding loss | striking reductions | increase in reactive oxygen species | most potent | selective cytotoxicity | –
no reduction in kinase activity | no reduction in kinase activity | no reduction in kinase activity | no reduction in kinase activity | – | N=C1C2=C(NCC[S+]2[O-])C(=O)c2[nH]cc(CO)c21 (stereo not drawn) [Compound 4, macrophilone D] | – | – | – | no corresponding loss | striking reductions | – | – | selective cytotoxicity | increased phosphorylation
no reduction in kinase activity | no reduction in kinase activity | no reduction in kinase activity | no reduction in kinase activity | – | N=C1C2=C(NCCS2)C(=O)c2[nH]cc(CO)c21 [Compound 3, macrophilone C] | – | – | – | no corresponding loss | striking reductions | – | most potent | selective cytotoxicity | increased phosphorylation
– | – | – | – | > 100 µM | O=C1C2=C(SCCN2)C2=NCCc3c[nH]c1c32 [Compound 6, macrophilone F] | – | – | – | – | – | – | – | – | –
